Converted amounts (≈) assume the structure as drawn.
Assays:
[1] = Selectivity index, ratio of IC50 for mouse RAW264.7 cells to MIC for Mycobacterium tuberculosis H37Rv; format: toxicity; conditions: read-out: Selectivity Index
Outline: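 SI = IC50/MIC. IC50 comes from an MTT assay on RAW 264.7 cells, with viability read as conversion of MTT to formazan after 72 h exposure and % inhibition recorded at 50 µg/mL. MIC comes from the M. tuberculosis H37Rv MABA (5 days at 37 °C, Alamar Blue colour read-out).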

[2] = Toxicity against mouse RAW264.7 cells assessed as inhibition of cell viability after 72 hrs by MTT assay; format: cell-based
Outline: (§1)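 RAW 264.7 cells were exposed to compounds for 72 h. Viability was then scored by the cells' conversion of MTT into a formazan product, using a non-radioactive cell proliferation kit. Results were expressed as percentage growth inhibition at a single high concentration and as an approximate IC50.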

[3] = Toxicity against mouse RAW264.7 cells assessed as inhibition of cell viability at 50 ug/mL after 72 hrs by MTT assay; format: cell-based; conditions: read-out: INH; outline: as §1
[4] = tested on: Mycobacterium tuberculosis; experiment: Antimycobacterial activity against Mycobacterium tuberculosis H37Rv assessed as inhibition of microbial growth at 3.125 ug/mL after 5 days by MABA method; format: functional; conditions: 120 h
Outline: (§2)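 MABA in 96-well plates against M. tuberculosis H37Rv. Compounds serially diluted 1:2 across columns, inoculum added, with medium-only and 3–5% DMSO solvent controls. Incubated 37 °C for 5 days. A 1:1 mix of 10× Alamar Blue and 10% Tween 80 was added and plates were reincubated 24 h at 37 °C. Blue read as no growth, pink as growth. MIC read from colour.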

[5] = tested on: Mycobacterium tuberculosis; experiment: Antimycobacterial activity against Mycobacterium tuberculosis H37Rv after 5 days by MABA method; format: functional; conditions: 120 h; outline: as §2
[6] = tested on: Mycobacterium tuberculosis; experiment: Antimycobacterial activity against Mycobacterium tuberculosis H37Rv assessed as inhibition of microbial growth at 1.56 ug/mL after 5 days by MABA method; format: functional; conditions: 120 h; outline: as §2
[7] = tested on: Mycobacterium tuberculosis; experiment: Antimycobacterial activity against Mycobacterium tuberculosis H37Rv assessed as inhibition of microbial growth at 6.25 ug/mL after 5 days by MABA method; format: functional; conditions: 120 h; outline: as §2

Structure (SMILES) | selectivity ratio [1] | IC50 at 72 h [2] [µg/mL] | cytotoxicity at 72 h, 50 ug/mL [3] [%] | MIC [5] [µg/mL] | other results
Nc1nc(-c2ccc(CCN3CCN(CCCN4CCN(c5ccccc5)CC4)CC3)cc2)cs1 | > 15 | > 50 | 35.6 | 3.12 (≈ 6.37 µM) | inhibition at 3.125 µg/mL [4]: 99%
Nc1nc(-c2ccc(CCN3CCN(CCCCN4CCN(c5ccccc5)CC4)CC3)cc2)cs1 | – | – | – | 25 (≈ 49.5 µM) | –
CNc1nc(-c2ccc(CCN3CCN(CCCN4CCN(c5ccccc5)CC4)CC3)cc2)cs1 | – | – | – | 50 (≈ 99.1 µM) | –
CNc1nc(-c2ccc(CCN3CCN(CCCCN4CCN(c5ccccc5)CC4)CC3)cc2)cs1 | – | – | – | 12.5 (≈ 24.1 µM) | –
Cc1nc(-c2ccc(CCN3CCN(CCCN4CCN(c5ccccc5)CC4)CC3)cc2)cs1 | – | – | – | 25 (≈ 51 µM) | –
Nc1nc(-c2ccc(CCN3CCN(CCCN4CCN(C(c5ccccc5)c5ccccc5)CC4)CC3)cc2)cs1 | > 15 | > 50 | 38.4 | 3.12 (≈ 5.38 µM) | inhibition at 3.125 µg/mL [4]: 99%
Nc1nc(-c2ccc(CCN3CCN(CCCCN4CCN(C(c5ccccc5)c5ccccc5)CC4)CC3)cc2)cs1 | > 15 | > 50 | 46.4 | 3.12 (≈ 5.25 µM) | inhibition at 3.125 µg/mL [4]: 99%
CNc1nc(-c2ccc(CCN3CCN(CCCN4CCN(C(c5ccccc5)c5ccccc5)CC4)CC3)cc2)cs1 | > 30 | > 50 | 31.8 | 1.56 (≈ 2.62 µM) | inhibition at 1.56 µg/mL [6]: 99%
CNc1nc(-c2ccc(CCN3CCN(CCCCN4CCN(C(c5ccccc5)c5ccccc5)CC4)CC3)cc2)cs1 | – | – | – | 50 (≈ 82.1 µM) | –
Cc1nc(-c2ccc(CCN3CCN(CCCN4CCN(C(c5ccccc5)c5ccccc5)CC4)CC3)cc2)cs1 | > 7 | > 50 | 42.8 | 6.25 (≈ 10.8 µM) | inhibition at 6.25 µg/mL [7]: 99%
Nc1nc(-c2ccc(CCN3CCN(CCCN4CCN(c5ccccc5Cl)CC4)CC3)cc2)cs1 | – | – | – | 50 (≈ 95.2 µM) | –
Nc1nc(-c2ccc(CCN3CCN(CCCCN4CCN(c5ccccc5Cl)CC4)CC3)cc2)cs1 | – | – | – | 50 (≈ 92.7 µM) | –
CNc1nc(-c2ccc(CCN3CCN(CCCN4CCN(c5ccccc5Cl)CC4)CC3)cc2)cs1 | – | – | – | 12.5 (≈ 23.2 µM) | –
CNc1nc(-c2ccc(CCN3CCN(CCCCN4CCN(c5ccccc5Cl)CC4)CC3)cc2)cs1 | > 15 | > 50 | 40.4 | 3.12 (≈ 5.65 µM) | inhibition at 3.125 µg/mL [4]: 99%
Cc1nc(-c2ccc(CCN3CCN(CCCN4CCN(c5ccccc5Cl)CC4)CC3)cc2)cs1 | – | – | – | 50 (≈ 95.4 µM) | –
Nc1nc(-c2ccc(CCN3CCN(CCCN4CCN(c5ccc([N+](=O)[O-])cc5)CC4)CC3)cc2)cs1 | > 7 | > 50 | 36.5 | 6.25 (≈ 11.7 µM) | inhibition at 6.25 µg/mL [7]: 99%
Nc1nc(-c2ccc(CCN3CCN(CCCCN4CCN(c5ccc([N+](=O)[O-])cc5)CC4)CC3)cc2)cs1 | – | – | – | 12.5 (≈ 22.7 µM) | –
Nc1nc(-c2ccc(CCN3CCN(CCCCCN4CCN(c5ccc([N+](=O)[O-])cc5)CC4)CC3)cc2)cs1 | > 7 | > 50 | 44.6 | 6.25 (≈ 11.1 µM) | inhibition at 6.25 µg/mL [7]: 99%
CNc1nc(-c2ccc(CCN3CCN(CCCN4CCN(c5ccc([N+](=O)[O-])cc5)CC4)CC3)cc2)cs1 | – | – | – | 12.5 (≈ 22.7 µM) | –
CNc1nc(-c2ccc(CCN3CCN(CCCCN4CCN(c5ccc([N+](=O)[O-])cc5)CC4)CC3)cc2)cs1 | – | – | – | 50 (≈ 88.7 µM) | –
Cc1nc(-c2ccc(CCN3CCN(CCCN4CCN(c5ccc([N+](=O)[O-])cc5)CC4)CC3)cc2)cs1 | – | – | – | 50 (≈ 93.5 µM) | –
Nc1nc(-c2ccc(CCN3CCN(CCCN4CCN(c5ccccn5)CC4)CC3)cc2)cs1 | > 15 | > 50 | 38.1 | 3.12 (≈ 6.36 µM) | inhibition at 3.125 µg/mL [4]: 99%
Nc1nc(-c2ccc(CCN3CCN(CCCCN4CCN(c5ccccn5)CC4)CC3)cc2)cs1 | – | – | – | 12.5 (≈ 24.7 µM) | –
CNc1nc(-c2ccc(CCN3CCN(CCCN4CCN(c5ccccn5)CC4)CC3)cc2)cs1 | – | – | – | 12.5 (≈ 24.7 µM) | –
CNc1nc(-c2ccc(CCN3CCN(CCCCN4CCN(c5ccccn5)CC4)CC3)cc2)cs1 | – | – | – | 25 (≈ 48.1 µM) | –
Cc1nc(-c2ccc(CCN3CCN(CCCN4CCN(c5ccccn5)CC4)CC3)cc2)cs1 | – | – | – | 50 (≈ 102 µM) | –
NNC(=O)c1ccncc1 [ISONIAZID] | – | – | – | 0.05 (≈ 0.365 µM) | –
CO[C@H]1/C=C/O[C@@]2(C)Oc3c(C)c(O)c4c(O)c(c(/C=N/N5CCN(C)CC5)c(O)c4c3C2=O)NC(=O)/C(C)=C\C=C\[C@H](C)[C@H](O)[C@@H](C)[C@@H](O)[C@@H](C)[C@H](OC(C)=O)[C@@H]1C [RIFAMPIN] | – | – | – | 0.1 (≈ 0.122 µM) | –

Reference: ChEMBL document CHEMBL3351534, “Design, synthesis and antimycobacterial evaluation of 1-(4-(2-substitutedthiazol-4-yl)phenethyl)-4-(3-(4-substitutedpiperazin-1-yl)alkyl)piperazine hybrid analogues” (Eur J Med Chem, 2014)
